# Results gathered from unrelated publications.
# Lines come from different studies, so protocols differ.
Structure (SMILES),target or system,test,system,setting,endpoint,result
CCCCn1cnc2ccc(-c3ccc(NC(=O)CCC)nc3)cc2c1=O,NCI-H1975,"cell growth or viability, CCK-8",,72 h,IC50,1.27 µM
NCCC(=O)Nc1ccccc1/N=c1\cc(-c2ccc3oc(N)nc3c2)oc2ccccc12,NCI-H1975,"cell growth or viability, CCK-8",,1 µM,inhibition,24.3%
CCCC(C)C(=O)Nc1ccc(-c2ccc3ncn(CCC)c(=O)c3c2)cn1 (stereo not shown),NCI-H1975,"cell growth or viability, CCK-8",,72 h,IC50,2.76 µM
COCCC(=O)Nc1ccccc1/N=c1\cc(-c2ccc3c(c2)OCO3)oc2ccccc12,NCI-H1975,"cell growth or viability, CCK-8",,1 µM,inhibition,3.84%
COc1cccc(NC(=O)Nc2nc3cc(-c4ccc5ncn(Cc6ccccc6)c(=O)c5c4)ccc3s2)c1,NCI-H1975,"cell growth or viability, MTT",,72 h,IC50,> 20 µM
CCOc1ccc(Nc2c3c(nc4ccccc24)CCC3)cc1,Leishmania amazonensis,"parasite growth, MTT",,promastigote,IC50,1.43 µM
CCCCC(=O)Nc1ccc(-c2ccc3ncn(CCC(C)C)c(=O)c3c2)cn1,NCI-H1975,"cell growth or viability, CCK-8",,72 h,IC50,0.54 µM
Nc1nc2c(ncn2COCCO)c(=O)[nH]1,Human alphaherpesvirus 2,"viral replication, inhibitor, qPCR",Vero,,IC50,0.22 µM
NCC(=O)Nc1ccccc1/N=c1\cc(-c2ccc3c(c2)OCO3)oc2c(N)cccc12,NCI-H1975,"cell growth or viability, CCK-8",,1 µM,inhibition,4.64%
CCNC(=O)Nc1nc2cc(-c3ccc4ncn(Cc5ccccc5)c(=O)c4c3)ccc2s1,NCI-H1975,"cell growth or viability, MTT",,72 h,IC50,9.89 µM
NCCC(=O)Nc1ccc(/N=c2\cc(-c3ccc4c(c3)OCO4)oc3ccccc23)cc1,NCI-H1975,"cell growth or viability, CCK-8",,1 µM,inhibition,0.71%
COc1cccc(NC(=O)Nc2nc3cc(-c4ccc5ncn(CCC6CCCCC6)c(=O)c5c4)ccc3s2)c1,NCI-H1975,"cell growth or viability, MTT",,72 h,IC50,> 20 µM
C[C@H](N)C(=O)Nc1ccccc1/N=c1\cc(-c2ccc3c(c2)OCCO3)oc2c([N+](=O)[O-])cccc12,NCI-H1975,"cell growth or viability, CCK-8",,1 µM,inhibition,1.15%
CCCC(=O)Nc1ccc(-c2ccc3ncn(Cc4ccccc4)c(=O)c3c2)cn1,NCI-H1975,"cell growth or viability, CCK-8",,72 h,IC50,> 10 µM
CC(C)NC(=O)Nc1nc2cc(-c3ccc4ncn(Cc5ccccc5)c(=O)c4c3)ccc2s1,NCI-H1975,"cell growth or viability, MTT",,72 h,IC50,5.54 µM
c1ccc(Oc2ccc(Nc3c4c(nc5ccccc35)CCC4)cc2)cc1,Leishmania amazonensis,"parasite growth, MTT",,promastigote,IC50,1.09 µM
